Assay results published in PubChem BioAssay AID2607 (Broad Institute, 2010).

These compounds were tested on DRD fibroblasts (non-viral oncogenic) viability, Alamar Blue fluorescence, 48 h (assay: cytotoxicity in DRD fibroblasts, dose response, cell-based, fluorescence, Alamar Blue, powder samples (AID 2607)).
How it was run: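 Test system: DRD fibroblast cells. Buffer or medium: DMEM and M199 growth medium with fetal bovine serum. Doses: 2-fold series, 0.01–5.33 µg/mL final. Schedule: 48 h compound exposure, 37 °C, then ~16 h alamar blue. Signal: Alamar blue fluorescence, ex 544/em 590 nm.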
With COc1ccc(CN(CCC(c2ccccc2)c2ccc(OC(C)C)cc2)C(=O)CCl)cc1OC (centres undefined) the EC50 was 622 nM.
CCOc1ccc(Nc2nc(N)nc(CCl)n2)cc1 was tested, and the EC50 was 183 nM.
For C=CCOc1ccccc1CN(C(=O)CCl)c1ccc2c(c1)OCO2, the EC50 was 1140 nM.
Cc1ccc(N(C(=O)CCl)C(C(=O)NC2CCCCC2)c2cccnc2)cc1C (centres undefined) was tested, and the EC50 was 147 nM.
Compound COc1cccc(N(C(=O)CCl)C(C(=O)NCCc2ccccc2)c2cccs2)c1 (centres undefined) has an EC50 of 145 nM.
With COC(=O)[C@@H]1Cc2c([nH]c3ccccc23)C(C)(C)N1C(=O)CCl the EC50 was 467 nM.
Work on COc1ccc(N(C(=O)CCl)C(C(=O)NCCc2ccccc2)c2cccs2)cc1 (centres undefined) yielded an EC50 of 214 nM.
With COc1ccc(C(C(=O)NC2CCCCC2)N(C(=O)CCl)c2cccc(Cl)c2)cc1 (centres undefined) the EC50 was 137 nM.
Cc1ccc(C2CC(c3cccs3)=NN2C(=O)CCl)cc1 (centres undefined) showed an EC50 of 1210 nM.
COc1ccc(N(C(=O)CCl)C(C(=O)NCCc2ccccc2)c2cccs2)cc1Cl (centres undefined) was tested, and the EC50 was 34 nM.
With Nc1nc(CCl)nc(Nc2ccc3ccccc3c2)n1 the EC50 was 82 nM.
Compound COc1ccc(C(C(=O)NC2CCCCC2)N(C(=O)CCl)c2ccc(C)cc2)cc1 (centres undefined) has an EC50 of 143 nM.
Work on O=C(CCl)N=c1sccn1Cc1ccccc1Cl yielded an EC50 of 183 nM.
In the case of CCCCCCCN(C(=O)CCl)c1cccc(C)c1, the EC50 is reported as 171 nM.
